# Assay results: article PMC6420060 (ACS applied materials & interfaces, 2018)
# Key:
# Assay type in all cases: physicochemical
# [1] = Permeation into trapped giant unilamellar vesicles measured by FCS; conditions: 20 nM; for permeation into individual GUVs: 20% POPS
# Method in brief: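 POPC/POPS (4:1) GUVs, sucrose inside and glucose outside, ± 10 μM Ru complex for about 45 min. Held in BSA-coated microfluidic hydrodynamic traps with valves pressurised to 2 bar. 20 nM calcein in hosting buffer flushed in, valves reopened, static or under flow. After 30 min, FCS used a 488 nm laser at 60 μW. Curves fitted with a triplet term and corrected for buffer background. Permeation taken as N inside versus outside per vesicle.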
# [2] = ζ-Potential of GUVs after incubation with Ru; conditions: GUVs containing 1 M sucrose measured in 1 M glucose, Zetasizer Nano ZSP
# [3] = GUV size after incorporation of Ru; conditions: all samples pooled
# Method in brief: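 GUVs (POPC:POPS 4:1) made by emulsion transfer: 1 M sucrose/140 mM KCl/10 mM HEPES pH 7.4 inside, 1 M glucose/140 mM NaCl/10 mM HEPES outside. Incubated with 10 μM (final) Ru complex, typically 45 min, ± 200 μM (final) potassium ferricyanide. Imaged under a 60× water-immersion objective. Diameter taken at the z-plane of largest size, averaged over x and y. All vesicles pooled into histograms.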
Molecule,"permeation into individual GUVs ([1]; with Ru(C17)2^2+, sub-20 μm vesicle diameters)","permeation into individual GUVs under flow ([1]; without Ru(C17)2^2+, nominal flow rates of 2, 5, 8, and 11 μL/min, larger vesicles (above 20 μm))","permeation into individual GUVs ([1]; without Ru(C17)2^2+, vesicle diameter 20 μm)","permeation into individual GUVs ([1]; without Ru(C17)2^2+, vesicle diameter down to 10 μm)","ζ-potential of GUVs after incubation with Ru(C17)2^2+ ([2]; start of the period, pure GUVs with 20% POPS −90.8 ± 3.3 mV)",ζ-potential of GUVs after incubation with Ru(C17)2^2+ ([2]; up to 9 h after incubation),vesicle diameter with Ru(C17)2^2+ and addition of potassium ferricyanide [3],vesicle diameter upon incorporation of Ru(C17)2^2+ ([3]; 23.0 ± 6.6 without Ru(C17)2^2+)
O=C(O)CN(CC(=O)O)Cc1cc2c(cc1O)Oc1cc(O)c(CN(CC(=O)O)CC(=O)O)cc1C21OC(=O)c2ccccc21 [calcein],below 30%,below 10%,below 10%,60%,,,,
dihepta-decylated tris(bipyridine)ruthenium(II) complex [Ru(C17)2^2+],,,,,−11.7 ± 4.8 mV,−18.5 ± 2.6 mV,15.8 ± 3.8 µm,17.9 ± 4.8 nm
